The source made the active and inactive calls. The rule behind the calls is not given here.
Target: T1, Sphingosine 1-phosphate receptor 1 (Homo sapiens, UniProt P21453)
Assay: Agonist activity at human S1P1 receptor expressed in HEK293 cells assessed as inhibition of forskolin-stimulated cAMP production after 1 hr by HTRF assay
Type: functional, cell-based
Details: not given
Method in brief: (§1)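 Human S1P₁ cAMP HTRF read-out; each EC₅₀ is the mean of three or more replicates.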

T1 sequence (P21453 whole entry): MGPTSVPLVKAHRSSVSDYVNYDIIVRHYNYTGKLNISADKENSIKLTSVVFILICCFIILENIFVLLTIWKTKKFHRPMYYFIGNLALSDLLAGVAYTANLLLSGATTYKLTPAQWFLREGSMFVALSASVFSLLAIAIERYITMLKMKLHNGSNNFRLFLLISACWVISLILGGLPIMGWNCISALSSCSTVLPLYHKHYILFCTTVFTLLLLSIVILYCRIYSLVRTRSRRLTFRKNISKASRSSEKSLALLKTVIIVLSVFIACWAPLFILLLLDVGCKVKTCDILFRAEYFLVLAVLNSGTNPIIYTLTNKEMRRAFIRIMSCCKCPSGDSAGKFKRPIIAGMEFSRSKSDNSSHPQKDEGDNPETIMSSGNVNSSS

Row | EC50 [nM] | Structure (SMILES)
1 | 38 | CCc1ccc(-c2nc(-c3ccc4c(c3)CCN4C(=O)CCC(=O)O)no2)cc1S(C)(=O)=O
2 | 11 | COc1ccc(-c2nc(-c3ccc4c(c3)CCN4C(=O)CCC(=O)O)no2)cc1Cl
3 | 10.3 | COc1cc(C#N)cc(-c2nc(-c3ccc4c(c3)CCN4C(=O)CCC(=O)O)no2)c1
4 | 18 | N#Cc1cc(-c2nc(-c3ccc4c(c3)CCN4C(=O)CCC(=O)O)no2)ccc1OC1CCCC1
5 | 0.82 | O=C(O)CCC(=O)N1CCc2cc(-c3noc(-c4ccc(C5CCCC5)c(Cl)c4)n3)ccc21
6 | 11 | COc1ccc(-c2nc(-c3ccc4c(c3)CCN4C(=O)CCC(=O)O)no2)cc1C(F)(F)F
7 | 1.1 | CC(C)Oc1ccc(-c2nc(-c3ccc4c(c3)CCN4C(=O)CCC(=O)O)no2)cc1C#N
8 | 1 | COc1ccc(-c2nc(-c3ccc4c(c3)CCN4C(=O)CCC(=O)O)no2)cc1OC(F)(F)F
9 | 6.3 | COc1ccc(-c2nc(-c3ccc4c(c3)CCN4C(=O)CCC(=O)O)no2)cc1C#N
10 | 68 | O=C(O)CCC(=O)N1CCc2cc(-c3noc(-c4ccc(OC(F)(F)F)cc4)n3)ccc21
11 | 2.7 | CCc1ccc(-c2nc(-c3ccc4c(c3)CCN4C(=O)CCC(=O)O)no2)cc1C(F)(F)F
12 | 5.3 | O=C(O)CCC(=O)N1CCc2cc(-c3noc(-c4ccc(Cl)c(OC(F)(F)F)c4)n3)ccc21
13 | 1.5 | COc1cc(-c2nc(-c3ccc4c(c3)CCN4C(=O)CCC(=O)O)no2)ccc1OC(F)F
14 | 45 | CC[C@H](C)Oc1ccc(-c2nc(-c3ccc4c(c3)CCN4C(=O)CCC(=O)O)no2)cc1Cl
15 | 4 | CC(C)Oc1ccc(-c2nc(-c3ccc4c(c3)CCN4C(=O)CCC(=O)O)no2)cc1Br
16 | 18 | COc1ccc(-c2nc(-c3ccc4c(c3)CCN4C(=O)CCC(=O)O)no2)cc1C

More lines, now with the values behind:

Row | Structure (SMILES) | EC50 [nM]
17 | FC(F)(F)c1cc(-c2nc(N3CCc4[nH]ncc4C3)no2)cc(C(F)(F)F)c1 | 24
18 | FC(F)(F)c1cc(-c2nc(-c3ccc4[nH]ccc4c3)no2)cc(C(F)(F)F)c1 | 75
19 | O=C(O)CCCn1ncc2cc(-c3noc(-c4cc(C(F)(F)F)cc(C(F)(F)F)c4)n3)ccc21 | 4.9
20 | O=C(O)CCn1ncc2cc(-c3noc(-c4cc(C(F)(F)F)cc(C(F)(F)F)c4)n3)ccc21 | 9.8
21 | O=C(O)CCCn1ncc2c1CCN(c1noc(-c3cc(C(F)(F)F)cc(C(F)(F)F)c3)n1)C2 | 369
22 | O=C(O)CC(=O)N1CCc2cc(-c3noc(-c4cc(C(F)(F)F)cc(C(F)(F)F)c4)n3)ccc21 | 102
23 | N[C@@H](CC(=O)N1CCc2cc(-c3noc(-c4cc(C(F)(F)F)cc(C(F)(F)F)c4)n3)ccc21)C(=O)O | 1.63
24 | O=C(O)COc1ccc2c(c1)CCN(c1noc(-c3cc(C(F)(F)F)cc(C(F)(F)F)c3)n1)C2 | 54
25 | O=C(O)CCCC(=O)N1CCc2cc(-c3noc(-c4cc(C(F)(F)F)cc(C(F)(F)F)c4)n3)ccc21 | 6.6
26 | FC(F)(F)c1cc(-c2nc(-c3ccc4c(c3)CCN4)no2)cc(C(F)(F)F)c1 | 37
27 | O=C(O)CCC(=O)n1ccc2cc(-c3noc(-c4cc(C(F)(F)F)cc(C(F)(F)F)c4)n3)ccc21 | 41
28 | FC(F)(F)c1cc(-c2nc(N3CCc4[nH]cnc4C3)no2)cc(C(F)(F)F)c1 | 406
29 | O=C(O)CCN1CCc2cc(-c3noc(-c4cc(C(F)(F)F)cc(C(F)(F)F)c4)n3)ccc21 | 6.1
30 | O=C(O)CCc1nc2cc(-c3noc(-c4cc(C(F)(F)F)cc(C(F)(F)F)c4)n3)ccc2[nH]1 | 1.2
31 | CCOC(=O)CCn1ncc2cc(-c3noc(-c4cc(C(F)(F)F)cc(C(F)(F)F)c4)n3)ccc21 | > 100
32 | COC(=O)CCCCn1cc2cc(-c3noc(-c4cc(C(F)(F)F)cc(C(F)(F)F)c4)n3)ccc2n1 | 297
33 | COc1ccc2c(c1)CCN(c1noc(-c3cc(C(F)(F)F)cc(C(F)(F)F)c3)n1)C2 | 1
34 | FC(F)(F)c1cc(-c2nc(-c3ccc4[nH]cnc4c3)no2)cc(C(F)(F)F)c1 | 4.3
35 | FC(F)(F)c1cc(-c2nc(-c3ccc4[nH]ncc4c3)no2)cc(C(F)(F)F)c1 | 7.2
36 | O=C(O)CCCCn1cc2cc(-c3noc(-c4cc(C(F)(F)F)cc(C(F)(F)F)c4)n3)ccc2n1 | 4.2
37 | O=C(O)CCC(=O)N1CCc2cc(-c3noc(-c4ccc(-c5cccs5)c(C(F)(F)F)c4)n3)ccc21 | 1.3

System: Mus musculus
Assay: Immunomodulatory activity BALB/C mouse assessed as induction of lymphopenia at 1 mg/kg, po after 5 hrs
Type: functional, organism-based
Design: dose 1 mg/kg
Details: not given
Method in brief: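 Male BALB/c mice were given a single oral dose of 1.0 mg/kg or vehicle (0.5% methylcellulose). Blood lymphocytes were counted at one time point, 5 h post-dose, with n = 6 per dose group (mean ± SD). Lowering was judged relative to the vehicle group.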

Row | Structure (SMILES) | Activity
38 | O=C(O)CCc1nc2cc(-c3noc(-c4cc(C(F)(F)F)cc(C(F)(F)F)c4)n3)ccc2[nH]1 | inactive

Target: T1, Sphingosine 1-phosphate receptor 1
Assay: Agonist activity at human S1P1 receptor
Type: functional
Details: not given
Method in brief: as §1

Row | EC50 [nM] | Structure (SMILES)
39 | 372 | CCN(c1ccc2[nH]ncc2c1)S(=O)(=O)c1cc(C(F)(F)F)cc(C(F)(F)F)c1
40 | 6.7 | C=CCN(c1ccccc1)S(=O)(=O)c1cc(Cl)cc(Cl)c1
41 | 9.4 | FC(F)(F)c1cc(-c2nc(-c3ccc4[nH]ncc4c3)no2)cc(C(F)(F)F)c1

System: not listed separately
Assay: Aqueous solubility of the compound
Type: physicochemical
Details: buffer

Row | solubility [µg/mL] | Structure (SMILES)
42 | < 10 | N[C@@H](CC(=O)N1CCc2cc(-c3noc(-c4cc(C(F)(F)F)cc(C(F)(F)F)c4)n3)ccc21)C(=O)O

System: Mus musculus
Assay: Immunomodulatory activity BALB/C mouse assessed as induction of lymphopenia at 0.3 to 3 mg/kg, po after 8 hrs
Type: functional, organism-based
Details: not given
Method in brief: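 Male BALB/c mice were dosed orally at 0.3, 1.0 or 3.0 mg/kg, or with vehicle (0.5% methylcellulose in water). Blood lymphocytes were followed over time post-dose (mean ± SD). Observed values were fitted with an indirect PK/PD model.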

Row | Structure (SMILES) | Activity
43 | CC(C)Oc1ccc(-c2nc(-c3ccc4c(c3)CCN4C(=O)CCC(=O)O)no2)cc1C#N | Active

Target: T1, Sphingosine 1-phosphate receptor 1
Assay: Agonist activity at recombinant human S1P1 receptor expressed in HEK293 cells after 2 hrs by beta-arrestin assay
Type: functional, cell-based
Details: not given

Row | EC50 [nM] | Structure (SMILES)
44 | 6.8 | CC(C)Oc1ccc(-c2nc(-c3ccc4c(c3)CCN4C(=O)CCC(=O)O)no2)cc1C#N

System: not listed separately
Assay: Half life in human
Type: ADME, organism-based
Details: in vivo

Row | half-life [h] | Structure (SMILES)
45 | 144 | CCCCCCCCc1ccc(CCC(N)(CO)CO)cc1.Cl [FINGOLIMOD HYDROCHLORIDE]
